The text below walks through data of ChEMBL document CHEMBL1140441, “Design, synthesis, and activity of analogues of phosphinothricin as inhibitors of glutamine synthetase” (J Med Chem, 2005).

The target in assay [1] is T1, Glutamine synthetase (Escherichia coli K-12, UniProt P0A9C5).
T1 sequence (P0A9C5 whole entry): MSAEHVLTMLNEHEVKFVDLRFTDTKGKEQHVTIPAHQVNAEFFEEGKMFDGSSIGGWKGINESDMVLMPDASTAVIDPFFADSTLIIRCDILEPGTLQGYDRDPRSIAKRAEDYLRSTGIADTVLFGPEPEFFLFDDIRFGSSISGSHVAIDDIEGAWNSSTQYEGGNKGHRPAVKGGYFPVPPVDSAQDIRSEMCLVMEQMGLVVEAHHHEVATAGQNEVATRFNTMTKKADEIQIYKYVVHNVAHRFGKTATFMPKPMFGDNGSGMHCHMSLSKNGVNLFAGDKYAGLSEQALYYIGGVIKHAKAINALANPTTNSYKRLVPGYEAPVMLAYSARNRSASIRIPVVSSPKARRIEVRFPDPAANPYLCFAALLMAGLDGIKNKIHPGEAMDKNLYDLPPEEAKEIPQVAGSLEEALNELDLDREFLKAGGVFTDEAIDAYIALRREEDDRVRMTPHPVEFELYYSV
The assay is described as follows: Inhibitory concentration against glutamine synthetase incubated at 37 degree C for 20 minutes in pH 7.4. Put shortly: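 Fully activated E. coli strain W GS (30 pkat) in 50 mM Tris-HCl pH 7.4 with 100 mM glutamate, 5 mM ATP, 1 mM NH4Cl and 25 mM MgCl2, run at 37 °C for up to 20 min. Phosphate release was measured from the initial linear rate. IC50 came from linear regression of % control against log concentration.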

In assay [2] the target is T1, Glutamine synthetase. The assay can be described thus: (§1) Binding affinity towards glutamine synthetase. Put shortly:
(§2)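 E. coli strain W glutamine synthetase (fully activated), full forward reaction read by inorganic phosphate release at 37 °C, pH 7.4 Tris-HCl. Glutamate was varied from 15 to 80 mM, with ATP and NH4Cl fixed at standard levels. At least four inhibitor levels were tested, each dose at least in triplicate. Ki came from Lineweaver–Burk plots and is given as mean ± SEM.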

Assay [3] addresses T1, Glutamine synthetase. The assay is described as §1. Put shortly: as §2
This is another data set of the same source.

The term IC50 denotes the concentration at which inhibition is half-maximal. Low readings indicate greater potency in that assay, high ones weaker potency in that assay. Usually Ki stands for a measure of affinity in units of concentration, obtained from inhibition or displacement. Read a low Ki as tighter binding. Take `NCP(=O)(O)CC[C@H](N)C(=O)O`: the IC50 at Glutamine synthetase [1] is 1 µM. The Ki at Glutamine synthetase [2] and on Glutamine synthetase [3] was 0.59 µM throughout.
For `NCCP(=O)(O)CC[C@H](N)C(=O)O`, the IC50 on Glutamine synthetase [1] was found to be 55 µM. For the same molecule, the Ki at Glutamine synthetase [2] and on Glutamine synthetase [3] was 13 µM in each case.
Molecule `N[C@@H](CCP(=O)(O)CCC(=O)O)C(=O)O` had an IC50 on Glutamine synthetase [1] of 970 µM. Also, the Ki at Glutamine synthetase [2] was 150 µM; on Glutamine synthetase [3], 147 µM.
As to `CP(=O)(O)CC[C@H](N)C(=O)O`, at Glutamine synthetase [1], the IC50 worked out at 1.2 µM. Besides, the Ki at Glutamine synthetase [2] and at Glutamine synthetase [3] was 0.6 µM each time.
As for `N[C@@H](CCP(=O)(O)CO)C(=O)O`, half-maximal inhibition on Glutamine synthetase [1] (IC50) required 10.4 µM. Besides, the Ki on Glutamine synthetase [2] and on Glutamine synthetase [3] was 2.1 µM each time.
On to `C[C@@H](N)P(=O)(O)CC[C@H](N)C(=O)O`, for which it took 31 µM to reach half-maximal inhibition at Glutamine synthetase [1] (IC50). The inhibitory constant (Ki) at Glutamine synthetase [2] and at Glutamine synthetase [3] was 3.4 µM in each case.
Consider `C[C@H](N)P(=O)(O)CC[C@H](N)C(=O)O` (mixture of isomers), for which, on Glutamine synthetase [1], the IC50 amounted to 33 µM. Besides, the Ki on Glutamine synthetase [2] and at Glutamine synthetase [3] was 3.7 µM throughout.
